Assay results gathered from unrelated publications.
Target: Leukocyte tyrosine kinase receptor (LTK, Homo sapiens, UniProt P29376)

The remaining binding of COc1ncccc1-c1cnn2ccc(N3CCN(C(=O)OC(C)C)CC3)nc12 is reported as 68% (binding, competition with immobilised ligand; 1 µM).
The inhibition of Cn1cc(-c2cccc(N3CCc4c(sc5c4CC(C)(C)C5)C3=O)c2CO)cc(Nc2ccncn2)c1=O is reported as 4% (enzyme activity, inhibitor; 1 µM).
The remaining binding of Cn1cncc1[C@](O)(COc1ccc(C#N)cc1-c1ccc(OC(F)(F)F)cc1)c1ccc(C#N)cc1 is reported as 91% (cell-free assay, competition with immobilised ligand; 1 µM).
Cn1cc(-c2cc(F)cc(N3CCn4c(cc5c4CCCC5)C3=O)c2CO)cc(Nc2ccc(N3CCN(C4COC4)CC3)cn2)c1=O has an inhibition of 11% (enzyme activity, inhibitor; 0.1 µM).
With Nc1nccc(-c2c(-c3ccc(F)cc3)ncn2C2CCNCC2)n1 the remaining activity was 97.3% (enzyme activity, inhibitor, radiometric; 0.5 µM).
CC(C)(C)c1nc2c(s1)c1nc(N)ncc1c1ccc(NS(=O)(=O)c3c(F)cccc3F)c(F)c12 gave a remaining activity of 90% (enzyme activity, inhibitor, radiometric; 1 µM).
COc1ccc(OC)c2c(=S)c3ccccc3[nH]c12 has a remaining activity of 84.5% (enzyme activity, inhibitor, radiometric; 0.5 µM).
CC(C)(C)c1nc(-c2cccc(NS(=O)(=O)c3c(F)cccc3F)c2F)c(-c2ccnc(N)n2)s1 has a remaining activity of 93% (enzyme activity, inhibitor, radiometric; 1 µM).
Nc1ncc(-c2nc(N3CCOCC3)nc(N3CCOCC3)n2)c(C(F)F)n1 has a remaining binding of 26% (cell-free assay, competition with immobilised ligand; 10 µM).
For Cc1nn(C)cc1-c1nc2c(N3CCN(Cc4ccc(Cl)cc4)CC3)c(Cl)cnc2[nH]1, the remaining binding was 100% (binding, competition with immobilised ligand; 1 µM).
